ChEMBL document CHEMBL3232963, “Discovery of a potent and selective α3β4 nicotinic acetylcholine receptor antagonist from an α-conotoxin synthetic combinatorial library” (J Med Chem, 2014)
Activity calls are given as the source filed them. The calls are words filed in the database; no cut-off is given here. Bridge positions count the residues as written; N and C are the ends. Square brackets hold non-standard residues; d marks the D form. Peptide text beside a SMILES is read from it. Nle = CCCC[C@H](N)C(=O)O; Nva = CCC[C@H](N)C(=O)O; Abu = CC[C@H](N)C(=O)O

Assays:
Type in all cases: cell-based
[1] = target: Neuronal acetylcholine receptor; alpha3/beta4 (Rattus norvegicus) (UniProt P04757+P12392); experiment: Antagonist activity at rat alpha3beta4 nAChR expressed in HEK293 cells assessed as inhibition of epibatadine-induced effect at 10 uM after 30 mins by fluorescent membrane potential assay relative to mecamylamine
Procedure, shortened: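 Rat α3β4 nAChR stably expressed in HEK293 cells; crude, SPE-desalted individual peptides tested at 10 μM in HBSS with membrane potential blue dye, 30 min at 37 °C. Fluorescence change read after epibatidine (0.1 μM). Percent inhibition set against 10 μM mecamylamine taken as 100%.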

[2] = target: T1, Neuronal acetylcholine receptor; alpha3/beta4 (Rattus norvegicus, UniProt P04757+P12392); experiment: Antagonist activity at rat alpha3beta4 nAChR expressed in HEK293 cells assessed as inhibition of epibatadine-induced effect after 30 mins by fluorescent membrane potential assay
T1 sequence (P04757 whole entry): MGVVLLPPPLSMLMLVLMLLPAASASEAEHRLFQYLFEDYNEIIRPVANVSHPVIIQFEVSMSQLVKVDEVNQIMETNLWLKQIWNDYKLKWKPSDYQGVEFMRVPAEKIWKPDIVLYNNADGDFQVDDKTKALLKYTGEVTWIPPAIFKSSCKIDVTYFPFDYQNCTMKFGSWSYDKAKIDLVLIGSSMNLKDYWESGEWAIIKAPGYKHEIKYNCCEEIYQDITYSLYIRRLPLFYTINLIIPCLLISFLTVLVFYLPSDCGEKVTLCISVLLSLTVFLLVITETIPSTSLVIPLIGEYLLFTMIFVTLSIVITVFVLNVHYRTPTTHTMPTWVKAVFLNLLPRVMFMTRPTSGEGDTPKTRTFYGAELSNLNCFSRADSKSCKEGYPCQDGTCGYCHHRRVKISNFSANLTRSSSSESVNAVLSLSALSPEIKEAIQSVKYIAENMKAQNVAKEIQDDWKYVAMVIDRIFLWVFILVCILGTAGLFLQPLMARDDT
T1 sequence (P12392 whole entry): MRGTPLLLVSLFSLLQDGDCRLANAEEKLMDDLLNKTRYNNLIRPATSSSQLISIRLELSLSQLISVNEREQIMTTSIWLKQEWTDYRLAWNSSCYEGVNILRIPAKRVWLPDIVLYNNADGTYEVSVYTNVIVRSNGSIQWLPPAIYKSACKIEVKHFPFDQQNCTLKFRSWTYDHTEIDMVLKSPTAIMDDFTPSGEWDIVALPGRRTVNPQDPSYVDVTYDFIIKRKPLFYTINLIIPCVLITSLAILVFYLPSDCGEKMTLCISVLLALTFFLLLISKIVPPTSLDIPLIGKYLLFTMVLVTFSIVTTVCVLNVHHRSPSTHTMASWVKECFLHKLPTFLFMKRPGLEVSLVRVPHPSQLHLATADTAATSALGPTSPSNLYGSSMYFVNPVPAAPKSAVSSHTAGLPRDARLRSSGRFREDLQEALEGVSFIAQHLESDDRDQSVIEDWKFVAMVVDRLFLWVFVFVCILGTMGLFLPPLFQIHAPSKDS
Procedure, shortened: (§1)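 Stably transfected HEK293 lines (KXα3β4R2, KXα3β2R2, KXα4β2R2; rat subunits) grown in DMEM/10% FBS with G-418, plated 24 h before assay. Cells washed with HBSS, peptide added, then membrane potential blue dye, 30 min at 37 °C. Fluorescence (ex 565/em 530 nm) read up to 60 s after epibatidine to 0.1 μM. IC50 from maximal responses across concentrations; n = 4.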

[3] = target: Neuronal acetylcholine receptor; alpha3/beta2 (Rattus norvegicus, UniProt P04757+P12390); experiment: Antagonist activity at rat alpha3beta2 nAChR expressed in HEK293 cells assessed as inhibition of epibatadine-induced effect after 30 mins by fluorescent membrane potential assay; procedure, shortened: as §1
Neuronal acetylcholine receptor; alpha3/beta2, sequence (P04757 whole entry): as the sequence (P04757 whole entry) above
Neuronal acetylcholine receptor; alpha3/beta2, sequence (P12390 whole entry): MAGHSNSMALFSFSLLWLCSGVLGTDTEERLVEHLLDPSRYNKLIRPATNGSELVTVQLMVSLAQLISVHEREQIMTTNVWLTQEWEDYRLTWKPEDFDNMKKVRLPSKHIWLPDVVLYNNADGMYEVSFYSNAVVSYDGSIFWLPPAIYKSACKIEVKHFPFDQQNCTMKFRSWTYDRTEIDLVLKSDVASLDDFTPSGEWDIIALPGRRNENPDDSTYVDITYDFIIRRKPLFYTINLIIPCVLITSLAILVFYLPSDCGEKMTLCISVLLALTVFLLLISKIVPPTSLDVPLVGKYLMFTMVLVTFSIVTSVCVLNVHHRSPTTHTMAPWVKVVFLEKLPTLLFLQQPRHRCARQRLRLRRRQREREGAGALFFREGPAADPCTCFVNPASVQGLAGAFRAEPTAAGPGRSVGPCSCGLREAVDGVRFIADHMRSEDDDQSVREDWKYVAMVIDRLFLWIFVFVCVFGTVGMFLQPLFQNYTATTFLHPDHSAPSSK

[4] = target: Neuronal acetylcholine receptor; alpha4/beta2 (Rattus norvegicus, UniProt P09483+P12390); experiment: Antagonist activity at rat alpha4beta2 nAChR expressed in HEK293 cells assessed as inhibition of epibatadine-induced effect after 30 mins by fluorescent membrane potential assay; procedure, shortened: as §1
Neuronal acetylcholine receptor; alpha4/beta2, sequence (P09483 whole entry): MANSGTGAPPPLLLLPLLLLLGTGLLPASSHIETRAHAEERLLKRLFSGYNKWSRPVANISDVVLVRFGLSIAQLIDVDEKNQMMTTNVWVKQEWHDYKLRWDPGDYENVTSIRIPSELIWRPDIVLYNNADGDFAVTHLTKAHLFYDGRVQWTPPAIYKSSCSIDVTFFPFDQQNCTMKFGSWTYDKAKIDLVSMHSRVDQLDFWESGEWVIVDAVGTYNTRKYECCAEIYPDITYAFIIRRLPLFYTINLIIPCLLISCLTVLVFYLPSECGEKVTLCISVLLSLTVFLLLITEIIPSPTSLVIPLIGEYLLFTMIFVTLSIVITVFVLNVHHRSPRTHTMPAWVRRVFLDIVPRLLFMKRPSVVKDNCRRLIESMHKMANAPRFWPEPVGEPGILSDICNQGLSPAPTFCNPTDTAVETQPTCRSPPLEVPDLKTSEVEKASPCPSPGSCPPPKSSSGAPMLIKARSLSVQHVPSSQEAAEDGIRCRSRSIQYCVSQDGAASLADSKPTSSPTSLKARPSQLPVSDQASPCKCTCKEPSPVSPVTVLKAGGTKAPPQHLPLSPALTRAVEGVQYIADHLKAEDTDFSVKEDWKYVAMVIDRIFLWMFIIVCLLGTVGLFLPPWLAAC
Neuronal acetylcholine receptor; alpha4/beta2, sequence (P12390 whole entry): as the sequence (P12390 whole entry) above

[5] = target: T1, Neuronal acetylcholine receptor; alpha3/beta4; experiment: Displacement of [3H]epibatadine from rat alpha3beta4 nAChR expressed in HEK293 cells after 2 hrs by betaplate counting analysis
Procedure, shortened: (§2)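 Membranes from HEK293 cells stably expressing α3β4 or α4β2 nAChR, homogenised in 50 mM Tris pH 7.4 and washed by centrifugation. Incubated 2 h at room temperature with peptide and 0.31 nM [3H]epibatidine; filtered on PEI-soaked glass fibre, counted. Nonspecific binding with 0.1 μM unlabeled epibatidine. Ki by Cheng–Prusoff from IC50.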

[6] = target: Neuronal acetylcholine receptor; alpha4/beta2 (Rattus norvegicus) (UniProt P09483+P12390); experiment: Displacement of [3H]epibatadine from rat alpha4beta2 nAChR expressed in HEK293 cells up to 10 uM after 2 hrs by betaplate counting analysis; procedure, shortened: as §2
[7] = target: Neuronal acetylcholine receptor subunit alpha-7 (Homo sapiens) (UniProt P36544); experiment: Inhibition of alpha7 nAChR (unknown origin) expressed in Xenopus laevis oocytes assessed as inhibition of acetylcholine-evoked current at 10 uM by voltage clamp technique
Neuronal acetylcholine receptor subunit alpha-7 (Homo sapiens), sequence (P36544 whole entry): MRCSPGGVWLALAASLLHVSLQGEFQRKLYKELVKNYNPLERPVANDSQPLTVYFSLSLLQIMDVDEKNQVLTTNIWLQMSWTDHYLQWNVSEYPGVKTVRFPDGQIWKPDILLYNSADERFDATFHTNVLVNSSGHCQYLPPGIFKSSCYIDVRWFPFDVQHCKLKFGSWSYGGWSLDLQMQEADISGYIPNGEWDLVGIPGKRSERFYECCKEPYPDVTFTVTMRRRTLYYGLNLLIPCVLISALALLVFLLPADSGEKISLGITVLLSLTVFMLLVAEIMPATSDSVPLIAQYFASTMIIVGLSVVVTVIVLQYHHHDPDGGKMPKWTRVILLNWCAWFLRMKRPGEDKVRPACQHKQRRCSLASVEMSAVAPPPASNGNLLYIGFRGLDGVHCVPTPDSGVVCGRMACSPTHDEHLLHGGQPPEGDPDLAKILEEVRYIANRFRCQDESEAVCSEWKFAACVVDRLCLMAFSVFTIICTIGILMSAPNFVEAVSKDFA

SMILES | inhibition [1] [%] | IC50 [2] [nM] | IC50 [3] [nM] | IC50 [4] [nM] | Ki [5] [nM] | Activity [6] | inhibition [7]
CCC[C@@H]1NC(=O)[C@H](CC)NC(=O)[C@H]([C@H](C)CC)NC(=O)[C@@H]2CSSC[C@H](NC(=O)CN)C(=O)N[C@@H](CSSC[C@@H](C(=O)O)NC(=O)[C@H](Cc3ccc(O)cc3)NC1=O)C(=O)N[C@@H](CO)C(=O)N[C@@H](Cc1cnc[nH]1)C(=O)N1CCC[C@H]1C(=O)N[C@@H](CC)C(=O)N2 | 84.5 | 1930 | > 10000 | > 10000 | – | – | –
CCCC[C@@H]1NC(=O)[C@H](CO)NC(=O)[C@@H]2CSSC[C@@H](C(=O)O)NC(=O)[C@H](Cc3ccc(O)cc3)NC(=O)[C@H](CCC)NC(=O)[C@H](CC)NC(=O)[C@H](Cc3ccccc3)NC(=O)[C@H](CSSC[C@H](NC(=O)CN)C(=O)N2)NC(=O)[C@H](CC)NC(=O)[C@@H]2CCCN2C1=O (H-GCCS[Nle]P[Abu]CF[Abu][Nva]YC-OH; disulfide 2-8, 3-13) | 104 | 320 | > 10000 | > 10000 | 980 | inactive | inactive
CCCC[C@@H]1NC(=O)[C@H](CC)NC(=O)[C@H]([C@H](C)CC)NC(=O)[C@@H]2CSSC[C@H](NC(=O)CN)C(=O)N[C@@H](CSSC[C@@H](C(=O)O)NC(=O)[C@H](Cc3ccc(O)cc3)NC1=O)C(=O)N[C@@H](CO)C(=O)N[C@@H](Cc1cnc[nH]1)C(=O)N1CCC[C@H]1C(=O)N[C@@H](CC)C(=O)N2 | 110 | 463 | > 10000 | > 10000 | – | – | –
CCCC[C@@H]1NC(=O)[C@H](CC)NC(=O)[C@H](Cc2ccccc2)NC(=O)[C@@H]2CSSC[C@H](NC(=O)CN)C(=O)N[C@@H](CSSC[C@@H](C(=O)O)NC(=O)[C@H](Cc3ccc(O)cc3)NC1=O)C(=O)N[C@@H](CO)C(=O)N[C@@H](Cc1cnc[nH]1)C(=O)N1CCC[C@H]1C(=O)N1CCC[C@H]1C(=O)N2 (H-GCCSHPPCF[Abu][Nle]YC-OH; disulfide 2-8, 3-13) | 106 | 469 | > 10000 | > 10000 | – | – | –
CCCC[C@@H]1NC(=O)[C@H](CC)NC(=O)[C@H](Cc2ccccc2)NC(=O)[C@@H]2CSSC[C@H](NC(=O)CN)C(=O)N[C@@H](CSSC[C@@H](C(=O)O)NC(=O)[C@H](Cc3ccc(O)cc3)NC1=O)C(=O)N[C@@H](CO)C(=O)N[C@@H](CCCC)C(=O)N1CCC[C@H]1C(=O)N1CCC[C@H]1C(=O)N2 (H-GCCS[Nle]PPCF[Abu][Nle]YC-OH; disulfide 2-8, 3-13) | 107 | 397 | > 10000 | > 10000 | – | – | –
CCCC[C@@H]1NC(=O)[C@H](CC)NC(=O)[C@H](Cc2ccccc2)NC(=O)[C@@H]2CSSC[C@H](NC(=O)CN)C(=O)N[C@@H](CSSC[C@@H](C(=O)O)NC(=O)[C@H](Cc3ccc(O)cc3)NC1=O)C(=O)N[C@@H](CO)C(=O)N[C@@H](Cc1cnc[nH]1)C(=O)N1CCC[C@H]1C(=O)N[C@@H](CC)C(=O)N2 (H-GCCSHP[Abu]CF[Abu][Nle]YC-OH; disulfide 2-8, 3-13) | 110 | 307 | > 10000 | > 10000 | – | – | –
CCCC[C@@H]1NC(=O)[C@H](CO)NC(=O)[C@@H]2CSSC[C@@H](C(=O)O)NC(=O)[C@H](Cc3ccc(O)cc3)NC(=O)[C@H](CCC)NC(=O)[C@H](CC)NC(=O)[C@H](Cc3ccccc3)NC(=O)[C@H](CSSC[C@H](NC(=O)CN)C(=O)N2)NC(=O)[C@@H]2CCCN2C(=O)[C@@H]2CCCN2C1=O (H-GCCS[Nle]PPCF[Abu][Nva]YC-OH; disulfide 2-8, 3-13) | 96.4 | 345 | > 10000 | > 10000 | 1110 | inactive | inactive
